# The entries come from a sample that favours hits as a whole.
# INS-1E ATP HTS – protection of INS-1E cells from cytokine death, primary screen, ATP luminescence, single point. INS-1E cytokine-induced death, 48 h; normalised: neutral wells 0, positive control 100. protection from cytokine-induced ATP loss, % at 10 µM. hit rate 0.1% among 20,000. AID 488910, 2010;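 active means mean replicate protection from cytokine-induced ATP loss at least 50% and at least 75% of replicates each reaching 50%; inconclusive means meets only one of the two criteria, mean or replicate share; inactive means fails both the mean and replicate share criteria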
#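 Assay system: INS-1E rat insulinoma cells. Amount: 8000 cells per well. Medium: phenol-red-free RPMI with 5% fetal bovine serum. Reagent: IL-1β, TNF-α and IFN-γ cytokine mix. Doses: one compound concentration, pin transfer. Schedule: 48 h co-treatment, 10 min post-lysis read. Detection: CellTiter-Glo luminescence measuring cellular ATP.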
# T cruzi HTS – inhibitors of intracellular Trypanosoma cruzi, primary screen, cell-based, plate reader, single point, set 2; intracellular Trypanosoma cruzi in host cells; activity score (inhibition), % at 5.01 µM; hit rate 4.9% among 22,000; in the data active means activity score above about 55%; inconclusive means no clear call, values can overlap the other calls;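 further: parasites and compound incubated about four days before reading; 0% = median of neutral control wells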
# A1 apoptosis 2 – A1 inhibitors via caspase activation, primary screen, cell-based, luminescence, HTS, two replicates; MEF A1-2A-BIM cells, caspase-Glo luminescence, 3 h; percent of clofoctol response, DMSO zero; caspase activation, % (test concentration not listed); 24,000 tested, under 10 active; in the data active means caspase activation above about 5.9%; inconclusive means no clear call, values can overlap the other calls; inactive means below about 2.2%
#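 Test system – A1-2A-BIM-expressing MEF cells · Input – 2500 cells/well · Medium – RPMI-1640 growth medium with 10% FBS · Compound dosing – 50 nL pinned compound · Timing – 3 h compound exposure at 37 °C · Technique – Caspase-Glo luminescence (DEVD substrate) · Evaluation – Caspase-3/7 activity from luminescence increase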
# An asterisk follows results filed as active; ? = inconclusive; nt = not tested or not shown.
SMILES,INS-1E ATP HTS,T cruzi HTS,A1 apoptosis 2
Cc1ccc(S(=O)(=O)N(C)C[C@H]2Oc3ccc(NS(=O)(=O)c4ccc(F)cc4)cc3CC(=O)N([C@H](C)CO)C[C@@H]2C)cc1,nt,nt,-1
C[C@@H]1CCCCO[C@@H](CN(C)Cc2ccc(Cl)c(Cl)c2)[C@@H](C)CN([C@H](C)CO)C(=O)c2cc(NS(=O)(=O)c3cccs3)ccc2O1,-53,68*,-1
C[C@H]1CN([C@@H](C)CO)C(=O)CCCn2nncc2CO[C@@H]1CN(C)C(=O)Nc1cccc(C(F)(F)F)c1,nt,4,-4
C[C@H]1CN([C@@H](C)CO)C(=O)Cc2cc(NS(=O)(=O)c3ccc(F)cc3)ccc2O[C@H]1CN(C)Cc1ccc(-c2ccccc2)cc1,-28,30,1
C[C@@H]1CN([C@@H](C)CO)C(=O)Cc2cc(NC(=O)Nc3ccc(C(F)(F)F)cc3)ccc2O[C@@H]1CN(C)S(=O)(=O)c1ccc(F)cc1,-4,81*,nt
C[C@H](CO)N1C[C@H](C)[C@H](CN(C)Cc2ccc(C(F)(F)F)cc2)Oc2c(NC(=O)c3nc4ccccc4s3)cccc2C1=O,-79,67*,-1
C[C@H](CO)N1C[C@H](C)[C@H](CN(C)Cc2ccc(C(=O)Nc3ccccc3N)cc2)Oc2c(NC(=O)Nc3ccc(C(F)(F)F)cc3)cccc2C1=O,-18,61*,nt
O=C(NO)c1cccc(C(=O)N/N=C/c2ccc(CO)o2)c1,5,-26,nt
Cc1ccc(S(=O)(=O)Nc2ccc3c(c2)CC(=O)N([C@H](C)CO)C[C@@H](C)[C@H](CN(C)Cc2ccccc2)O3)cc1,0,67*,nt
C[C@H](CO)N1C[C@H](C)[C@@H](CN(C)Cc2ccc(Cl)c(Cl)c2)Oc2ccc(NS(=O)(=O)c3ccc(Cl)cc3)cc2C1=O,-6,64*,nt
O=C(O)CCCCCCC(=O)N/N=C/c1ccco1,26,-16,0
O=C(CCCCCC(=O)Nc1ccccc1O)N/N=C/c1cc(O)ccc1[N+](=O)[O-],nt,nt,1
C[C@@H]1CCCCO[C@@H](CN(C)Cc2ccc(Cl)c(Cl)c2)[C@@H](C)CN([C@H](C)CO)C(=O)c2cc(NS(=O)(=O)c3ccc(F)cc3)ccc2O1,-53,56*,0
O=C(O)CCCCCC(=O)N/N=C/c1ccc(CO)o1,-1,-20,nt
C[C@@H]1CN([C@H](C)CO)C(=O)Cc2cc(NC(=O)Cc3ccccc3)ccc2O[C@H]1CN(C)Cc1ccc(-c2ccccc2)cc1,0,65*,nt
O=C(CCCCCC(=O)Nc1ccccc1O)N/N=C\c1cc(O)ccc1O,45,38,0
C[C@H]1CCCCO[C@@H](CN(C)C(=O)C2CCCCC2)[C@@H](C)CN([C@@H](C)CO)C(=O)c2cc(NC(=O)Nc3ccc(C(F)(F)F)cc3)ccc2O1,nt,nt,1
O=C(CCCCC(=O)N/N=C/c1ccc(C(=O)O)cc1)NO,9,-12,-2
COc1ccc(NC(=O)Nc2ccc3c(c2)C(=O)N([C@H](C)CO)C[C@H](C)[C@H](CN(C)Cc2ccc(Cl)c(Cl)c2)OCCCC[C@H](C)O3)cc1,nt,nt,-2
O=C(N/N=C/c1ccc(O)c(O)c1O)c1ccccc1O,-19,57*,-5
COc1ccc(NC(=O)Nc2ccc3c(c2)CC(=O)N([C@H](C)CO)C[C@@H](C)[C@@H](CN(C)C(=O)Nc2ccc4c(c2)OCO4)O3)cc1,-2,-9,-1
COc1ccc(CN(C)C[C@H]2Oc3ccc(NC(=O)Nc4ccc(OC)cc4)cc3CC(=O)N([C@H](C)CO)C[C@@H]2C)cc1,nt,nt,0
COC(=O)[C@]1(Cc2ccccc2N=[N+]=[N-])N=C(c2ccc(OCCCO)cc2)O[C@@H]1c1ccccc1N=[N+]=[N-],nt,nt,0
C[C@@H]1CN([C@@H](C)CO)C(=O)c2cc(NC(=O)CCC(F)(F)F)ccc2O[C@@H](C)CCCCO[C@H]1CN(C)Cc1ccc(Cl)c(Cl)c1,nt,nt,0
C[C@@H]1CN([C@@H](C)CO)C(=O)c2cc(NS(=O)(=O)c3ccc(Cl)cc3)ccc2O[C@@H]1CN(C)Cc1ccc(C(F)(F)F)cc1,-31,84*,-1
SMILES,INS-1E ATP HTS,T cruzi HTS,A1 apoptosis 2
Cc1ccc(S(=O)(=O)N(C)C[C@H]2Oc3ccc(NC(=O)Nc4ccc(C(F)(F)F)cc4)cc3CC(=O)N([C@@H](C)CO)C[C@@H]2C)cc1,-5,2,nt
CCOc1cc(/C=N/NC(=O)CCCCCCC(=O)OC)ccc1O,6,-3,nt
O=C(CCCCCCC(=O)Nc1ccccc1O)N/N=C/c1ccc(N2CCCC2)cc1,7,-2,-1
COc1ccc(C#Cc2ccc3c(c2)[C@]2(C(=O)N3)[C@H](C(=O)NC[C@H](O)c3ccccc3)[C@H]3C(=O)O[C@H](c4ccccc4)[C@H](c4ccccc4)N3[C@@H]2c2ccccc2OCCO)cc1,nt,nt,1
Cc1ccsc1/C=N/NC(=O)CCCCCCC(=O)NO,nt,nt,0
C[C@H](CO)N1C[C@H](C)[C@@H](CN(C)C(=O)Cc2ccccc2)OCCCC[C@H](C)Oc2ccc(NC(=O)c3ccccc3)cc2C1=O,nt,nt,0
C[C@@H]1CN([C@H](C)CO)C(=O)Cc2cc(NC(=O)Cc3cn(C)c4ccccc34)ccc2O[C@H]1CN(C)Cc1ccc(-c2ccccc2)cc1,-3,64*,0
COC(=O)CCCCCCC(=O)N/N=C/c1ccccn1,0,8,2
Cc1noc(C)c1S(=O)(=O)Nc1ccc2c(c1)CC(=O)N([C@H](C)CO)C[C@@H](C)[C@H](CN(C)Cc1ccc(Cl)c(Cl)c1)O2,-20,63*,0
C[C@H]1CN([C@@H](C)CO)C(=O)Cc2cc(N(C)C)ccc2O[C@H]1CN(C)Cc1ccc(Oc2ccccc2)cc1,-22,76*,nt
COc1cc(/C=N/NC(=O)c2ccccn2)c(Br)cc1O,3,-9,-9
CC1(C)[C@H]2CC=C(/C=N\NC(=O)CCCCCCC(=O)O)[C@@H]1C2,6,-9,1
COc1ccc(/C=N/NC(=O)c2ccccc2O)cc1OC,-28,-9,1
C[C@H]1CN([C@@H](C)CO)C(=O)c2cccc(NC(=O)c3nc4ccccc4s3)c2O[C@H]1CN(C)Cc1ccc(Cl)c(Cl)c1,-8,?,nt
C[C@H]1CN([C@@H](C)CO)C(=O)c2cccc(NC(=O)c3nc4ccccc4s3)c2O[C@H]1CN(C)Cc1ccccc1,-17,12,nt
